ChEMBL document CHEMBL1122812, “Novel amino-substituted 3-quinolinecarboxylic acid antibacterial agents: synthesis and structure-activity relationships” (1984)
Values after ≈ are worked out from the molar mass of the structure shown.

How the values were obtained:
Format in all cases: functional
Escherichia coli = assay: In vitro minimum inhibitory concentration against growth of Escherichia coli Vogel
Procedure, shortened: (§1)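 Tube serial dilution. Cultures grown overnight at 37 °C in tryptose phosphate broth or brain heart infusion broth. Compound stock of 1000 μg/mL (as free acid) made in minimal 0.5 N NaOH, then diluted in distilled water. Dilutions were mixed 1:1 with culture to a final 1×10^5 cells/mL and incubated 18–20 h at 37 °C. MIC = lowest concentration with no visible growth.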

[1] = Antibacterial activity in mice after intraperitoneal administration with 0.5 mL of Escherichia coli Vogel inoculum; conditions: sc
Procedure, shortened: (§2)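 Female ICR mice (18-20 g) infected intraperitoneally with 0.5 mL of E. coli Vogel (grown in brain heart infusion broth, suspended in saline) at 1.9×10^7 cells/mL. Compound as free acid dissolved in dilute NaOH and diluted with water, given once (0.5 mL) sc or po at 0.5 h postinfection. Groups of 10 mice at four or five dose levels, with nonmedicated controls. Deaths recorded daily for 7 days; PD50 by probit analysis.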

Mus musculus = assay: Compound was evaluated for antibacterial activity in mice after peroral administration with 0.5 mL of Escherichia coli Vogel inoculum; conditions: po, read-out: PD50; procedure, shortened: as §2
Pseudomonas aeruginosa = assay: In vitro minimum inhibitory concentration against growth of Pseudomonas aeruginosa MGH-2; procedure, shortened: as §1
Klebsiella pneumoniae = assay: In vitro minimum inhibitory concentration against growth of Klebsiella pneumoniae strain 39645
Procedure, shortened: (§3)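 Tube serial dilution. Stocks at 1000 μg/mL (free acid) were made in minimal 0.5 N NaOH and diluted in distilled water. Cultures were grown overnight at 37 °C in tryptose phosphate or brain heart infusion broth. Final inoculum was 1×10^5 cells/mL, incubated 18–20 h at 37 °C. MIC was the lowest concentration preventing visible growth.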

Staphylococcus aureus = assay: In vitro minimum inhibitory concentration against growth of Staphylococcus aureus Smith; procedure, shortened: as §3

Row | SMILES | MIC (Escherichia coli) | PD50 [1] | ED50 (Mus musculus) | MIC (Pseudomonas aeruginosa) | MIC (Klebsiella pneumoniae) | MIC (Staphylococcus aureus)
1 | CNn1cc(C(=O)O)c(=O)c2cc(F)c(N3CC[N+](C)([O-])CC3)cc21 | 15.6 µg/mL (≈ 44.5 µM) | 9.4 mg/kg | – | – | – | –
2 | CCN1CCN(c2cc3c(cc2F)c(=O)c(C(=O)O)cn3NC)CC1 | 0.5 µg/mL (≈ 1.44 µM) | – | – | – | – | –
3 | CNn1cc(C(=O)O)c(=O)c2cc(F)c(N3CCCNCC3)cc21.Cl | – | 2.8 mg/kg | – | – | – | –
4 | C=CCNn1cc(C(=O)O)c(=O)c2cc(F)c(N3CCN(C)CC3)cc21 | 1 µg/mL (≈ 2.77 µM) | 19 mg/kg | – | – | – | –
5 | CNn1cc(C(=O)O)c(=O)c2cc(F)c(N3CCN(C(C)C)CC3)cc21 | 0.5 µg/mL (≈ 1.38 µM) | 1.5 mg/kg | – | – | – | –
6 | CN1CCN(c2cc3c(cc2F)c(=O)c(C(=O)O)cn3N)CC1 | 1.95 µg/mL (≈ 6.09 µM) | 2.9 mg/kg | – | – | – | –
7 | CNn1cc(C(=O)O)c(=O)c2cc(F)c(N3CCN(C)CC3)cc21 [AMIFLOXACIN] | 0.25 µg/mL (≈ 0.748 µM) | – | 1 mg/kg | 1 µg/mL (≈ 2.99 µM) | 0.25 µg/mL (≈ 0.748 µM) | 1 µg/mL (≈ 2.99 µM)
8 | CNn1cc(C(=O)O)c(=O)c2cc(F)c(N3CCN(C(C)=O)CC3)cc21 | 15.6 µg/mL (≈ 43.1 µM) | 109 mg/kg | – | – | – | –
9 | CNn1cc(C(=O)O)c(=O)c2cc(F)c(N3CCC(O)CC3)cc21 | 1.95 µg/mL (≈ 5.82 µM) | – | – | – | – | –
10 | CNn1cc(C(=O)O)c(=O)c2cc(F)c(N3CCC(O)C3)cc21 (configuration not stated) | 1 µg/mL (≈ 3.11 µM) | – | – | – | – | –
11 | CCCNn1cc(C(=O)O)c(=O)c2cc(F)c(N3CCN(C)CC3)cc21 | 1.95 µg/mL (≈ 5.38 µM) | 33 mg/kg | – | – | – | –
12 | CNn1cc(C(=O)O)c(=O)c2cc(F)c(N3CCCN(C)CC3)cc21.Cl | 1.95 µg/mL | 5.5 mg/kg | – | – | – | –
13 | CNn1cc(C(=O)O)c(=O)c2cc(F)c(N3CCCC3)cc21 | 1 µg/mL (≈ 3.28 µM) | – | – | – | – | –
14 | CNn1cc(C(=O)O)c(=O)c2cc(F)c(N3CCCC(O)C3)cc21 (configuration not stated) | – | 41 mg/kg | – | – | – | –
15 | CCOC(=O)c1cn(NC)c2cc(N3CCN(C)CC3)c(F)cc2c1=O.CS(=O)(=O)O | 62.5 µg/mL | – | – | – | – | –
16 | CNn1cc(C(=O)O)c(=O)c2cc(F)c(N3CCOCC3)cc21 | 0.5 µg/mL (≈ 1.56 µM) | 16.6 mg/kg | – | – | – | –
17 | CCCN1CCN(c2cc3c(cc2F)c(=O)c(C(=O)O)cn3NC)CC1 | 0.25 µg/mL (≈ 0.69 µM) | 14.2 mg/kg | – | – | – | –
18 | CNn1cc(C(=O)O)c(=O)c2cc(F)c(N3CCSCC3)cc21 | 0.5 µg/mL (≈ 1.48 µM) | – | – | – | – | –
19 | CNn1cc(C(=O)O)c(=O)c2cc(F)c(N3CCNCC3)cc21 | 1 µg/mL (≈ 3.12 µM) | 0.3 mg/kg | 6.4 mg/kg | 1 µg/mL (≈ 3.12 µM) | 1 µg/mL (≈ 3.12 µM) | 1.95 µg/mL (≈ 6.09 µM)
20 | CCn1cc(C(=O)O)c(=O)c2cc(F)c(N3CCN(C)CC3)cc21 [PEFLOXACIN] | 0.25 µg/mL (≈ 0.75 µM) | 0.5 mg/kg | 1.1 mg/kg | 1 µg/mL (≈ 3 µM) | 0.5 µg/mL (≈ 1.5 µM) | 1 µg/mL (≈ 3 µM)
21 | CN1CCN(c2cc3c(cc2F)c(=O)c(C(=O)O)cn3N(C)C)CC1 | 0.5 µg/mL (≈ 1.44 µM) | 1.6 mg/kg | – | – | – | –
22 | CCNn1cc(C(=O)O)c(=O)c2cc(F)c(N3CCN(C)CC3)cc21 | 0.5 µg/mL (≈ 1.44 µM) | – | – | – | – | –
23 | CCn1cc(C(=O)O)c(=O)c2cc(F)c(N3CCNCC3)cc21 [NORFLOXACIN] | 0.5 µg/mL (≈ 1.57 µM) | 0.3 mg/kg | 5.9 mg/kg | 1 µg/mL (≈ 3.13 µM) | 0.5 µg/mL (≈ 1.57 µM) | 1.95 µg/mL (≈ 6.11 µM)
